Experimental data taken from ChEMBL document CHEMBL3758107, “Lead optimization of the VU0486321 series of mGlu(1) PAMs. Part 2: SAR of alternative 3-methyl heterocycles and progress towards an in vivo tool” (Bioorg Med Chem Lett, 2016).

Columns and labels:
[1] = target: T1, Metabotropic glutamate receptor 1 (Homo sapiens, UniProt Q13255); assay: Positive allosteric modulation of human mGlu1 receptor at 10 uM by cell based calcium mobilization relative to glutamate; type: functional
Method in brief: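 Calcium mobilization assay at mGlu1, tested at a single point of 10 μM; response given as % Glu Max.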
Target sequence in this assay (Q13255 19-1194 limits assumed): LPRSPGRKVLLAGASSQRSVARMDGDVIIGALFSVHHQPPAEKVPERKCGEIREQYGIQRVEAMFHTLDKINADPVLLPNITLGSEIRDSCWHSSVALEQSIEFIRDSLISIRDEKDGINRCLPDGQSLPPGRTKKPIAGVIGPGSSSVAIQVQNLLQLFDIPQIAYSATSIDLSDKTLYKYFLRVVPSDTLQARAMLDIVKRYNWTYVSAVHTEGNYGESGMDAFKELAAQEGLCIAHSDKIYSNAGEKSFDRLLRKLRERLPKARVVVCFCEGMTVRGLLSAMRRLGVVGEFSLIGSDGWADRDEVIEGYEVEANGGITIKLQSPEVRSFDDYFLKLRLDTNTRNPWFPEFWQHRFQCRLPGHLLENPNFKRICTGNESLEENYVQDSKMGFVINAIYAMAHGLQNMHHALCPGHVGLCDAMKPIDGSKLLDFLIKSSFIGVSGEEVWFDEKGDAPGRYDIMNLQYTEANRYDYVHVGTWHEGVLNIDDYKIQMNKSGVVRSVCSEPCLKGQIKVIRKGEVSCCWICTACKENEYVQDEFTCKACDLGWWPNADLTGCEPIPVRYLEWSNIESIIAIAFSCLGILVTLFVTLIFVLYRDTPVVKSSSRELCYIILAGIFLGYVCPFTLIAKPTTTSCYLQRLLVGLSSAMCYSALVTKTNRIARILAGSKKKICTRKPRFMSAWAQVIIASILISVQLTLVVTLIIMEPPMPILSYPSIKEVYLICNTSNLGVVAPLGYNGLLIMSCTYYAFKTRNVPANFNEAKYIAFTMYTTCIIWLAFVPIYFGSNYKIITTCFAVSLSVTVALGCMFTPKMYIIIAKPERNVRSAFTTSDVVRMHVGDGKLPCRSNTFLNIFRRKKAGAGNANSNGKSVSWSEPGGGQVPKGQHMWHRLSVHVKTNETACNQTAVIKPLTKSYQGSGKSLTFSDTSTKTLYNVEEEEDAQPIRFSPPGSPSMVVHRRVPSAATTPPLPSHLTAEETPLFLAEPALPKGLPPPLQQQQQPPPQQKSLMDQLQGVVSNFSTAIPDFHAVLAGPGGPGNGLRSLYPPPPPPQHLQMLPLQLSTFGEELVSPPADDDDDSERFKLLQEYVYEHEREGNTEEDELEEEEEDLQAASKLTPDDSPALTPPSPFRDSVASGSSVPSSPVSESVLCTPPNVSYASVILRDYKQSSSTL

[2] = target: T1, Metabotropic glutamate receptor 1; assay: Positive allosteric modulation of human mGlu1 receptor by cell based calcium mobilization; type: functional
Method in brief: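 Calcium mobilization assay at mGlu1; EC50 and % Glu Max taken as the average of three independent experiments, each run in triplicate.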
Target sequence in this assay (Q13255 whole entry): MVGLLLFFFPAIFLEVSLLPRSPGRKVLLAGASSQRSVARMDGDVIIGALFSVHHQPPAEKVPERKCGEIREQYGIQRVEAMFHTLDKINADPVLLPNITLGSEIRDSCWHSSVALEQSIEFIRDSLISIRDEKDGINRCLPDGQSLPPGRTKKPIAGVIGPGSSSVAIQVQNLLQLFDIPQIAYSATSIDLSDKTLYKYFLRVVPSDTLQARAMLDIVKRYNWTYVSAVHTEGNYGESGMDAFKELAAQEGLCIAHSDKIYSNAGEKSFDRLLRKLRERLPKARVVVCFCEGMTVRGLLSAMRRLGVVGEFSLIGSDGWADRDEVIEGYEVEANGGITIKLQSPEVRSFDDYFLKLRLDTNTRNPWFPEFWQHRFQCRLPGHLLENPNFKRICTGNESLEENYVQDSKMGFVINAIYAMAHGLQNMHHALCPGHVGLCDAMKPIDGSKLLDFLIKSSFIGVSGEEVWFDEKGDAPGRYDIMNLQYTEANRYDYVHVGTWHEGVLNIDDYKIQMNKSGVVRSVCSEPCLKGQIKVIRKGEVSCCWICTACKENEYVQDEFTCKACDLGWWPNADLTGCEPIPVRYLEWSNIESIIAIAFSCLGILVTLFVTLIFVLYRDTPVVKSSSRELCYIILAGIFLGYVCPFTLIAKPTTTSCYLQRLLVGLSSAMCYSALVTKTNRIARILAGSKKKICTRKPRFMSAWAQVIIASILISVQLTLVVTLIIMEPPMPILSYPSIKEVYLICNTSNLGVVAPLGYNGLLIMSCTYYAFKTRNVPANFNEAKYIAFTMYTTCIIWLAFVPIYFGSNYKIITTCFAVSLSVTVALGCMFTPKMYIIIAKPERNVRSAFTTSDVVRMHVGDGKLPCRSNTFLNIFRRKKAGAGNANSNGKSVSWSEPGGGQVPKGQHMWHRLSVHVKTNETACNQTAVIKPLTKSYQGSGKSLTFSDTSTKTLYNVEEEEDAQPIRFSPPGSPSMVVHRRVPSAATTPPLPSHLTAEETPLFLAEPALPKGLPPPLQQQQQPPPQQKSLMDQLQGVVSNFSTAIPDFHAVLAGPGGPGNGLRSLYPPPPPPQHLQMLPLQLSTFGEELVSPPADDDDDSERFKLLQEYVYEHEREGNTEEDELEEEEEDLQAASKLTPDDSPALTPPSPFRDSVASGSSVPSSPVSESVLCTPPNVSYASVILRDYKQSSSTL

[3] = target: T2, Metabotropic glutamate receptor 4 (Homo sapiens, UniProt Q14833); assay: Positive allosteric modulation of human mGlu4 receptor by cell based calcium mobilization; type: functional
T2 sequence (Q14833 whole entry): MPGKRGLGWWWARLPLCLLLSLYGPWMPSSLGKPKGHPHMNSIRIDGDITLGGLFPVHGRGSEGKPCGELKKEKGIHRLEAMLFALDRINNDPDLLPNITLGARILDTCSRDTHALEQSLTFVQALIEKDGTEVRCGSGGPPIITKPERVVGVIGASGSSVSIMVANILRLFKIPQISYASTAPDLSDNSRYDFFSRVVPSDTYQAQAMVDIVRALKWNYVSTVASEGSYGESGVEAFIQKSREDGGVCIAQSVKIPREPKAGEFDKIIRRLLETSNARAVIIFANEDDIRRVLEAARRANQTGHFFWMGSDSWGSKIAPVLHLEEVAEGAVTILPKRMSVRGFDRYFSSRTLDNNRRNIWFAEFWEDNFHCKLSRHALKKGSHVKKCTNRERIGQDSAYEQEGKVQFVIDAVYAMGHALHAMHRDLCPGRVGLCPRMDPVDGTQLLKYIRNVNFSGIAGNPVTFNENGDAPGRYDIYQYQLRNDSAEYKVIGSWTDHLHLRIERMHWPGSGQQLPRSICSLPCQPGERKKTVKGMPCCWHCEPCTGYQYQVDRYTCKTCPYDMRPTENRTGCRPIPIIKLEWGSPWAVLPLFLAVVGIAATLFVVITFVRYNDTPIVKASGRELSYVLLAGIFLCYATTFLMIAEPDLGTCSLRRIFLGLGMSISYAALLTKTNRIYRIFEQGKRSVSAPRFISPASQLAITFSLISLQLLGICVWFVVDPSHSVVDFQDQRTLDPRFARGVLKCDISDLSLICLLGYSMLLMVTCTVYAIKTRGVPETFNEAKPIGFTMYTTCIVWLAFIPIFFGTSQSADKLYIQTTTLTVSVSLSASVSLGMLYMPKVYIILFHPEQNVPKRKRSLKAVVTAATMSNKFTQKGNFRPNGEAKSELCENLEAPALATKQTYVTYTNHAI

[4] = target: T2, Metabotropic glutamate receptor 4; assay: Positive allosteric modulation of human mGlu4 receptor assessed as glutamate-induced calcium mobilization at 10 uM by cell based assay relative to PHCCC; type: functional
[5] = organism: Homo sapiens; assay: Selectivity ratio of EC50 for human mGlu4 receptor to EC50 for human mGlu1 receptor

Row | SMILES | %max [1] [%] | EC50 ([2]; read-out: EC50) [nM] | EC50 [3] [nM] | %max [4] [%] | Ratio EC50 [5] | EC50 ([2]; read-out: pEC50 (converted)) [nM]
1 | Cc1scnc1C(=O)Nc1ccc(N2C(=O)c3cccc(Cl)c3C2=O)cc1F | 22 | – | – | – | – | –
2 | Cn1cccc1C(=O)Nc1ccc(N2C(=O)c3ccccc3C2=O)c(Cl)c1 | 95 | 5260 | – | – | – | –
3 | Cc1cn[nH]c1C(=O)Nc1ccc(N2C(=O)c3ccc(F)cc3C2=O)c(Cl)c1 | 106 | 632 | 6200 | 59 | 9.8 | –
4 | Cc1scnc1C(=O)Nc1ccc(N2C(=O)c3cccc(F)c3C2=O)cc1F | 43 | – | – | – | – | –
5 | CN1CCC[C@@H]1C(=O)Nc1ccc(N2C(=O)c3ccccc3C2=O)c(Cl)c1 | – | > 10000 | – | – | – | –
6 | Cc1scnc1C(=O)Nc1ccc(N2C(=O)c3cccc(Cl)c3C2=O)c(Cl)c1 | 121 | 1370 | > 10000 | 59 | – | –
7 | Cc1ccc2c(c1)C(=O)N(c1ccc(NC(=O)c3ncsc3C)cc1Cl)C2=O | 86 | 22 | 1120 | 161 | 51.1 | –
8 | Cc1cn[nH]c1C(=O)Nc1ccc(N2C(=O)c3cccc(F)c3C2=O)c(Cl)c1 | 83 | 599 | > 10000 | – | – | 22.4
9 | Cc1ocnc1C(=O)Nc1ccc(N2C(=O)c3cccc(F)c3C2=O)cc1F | 36 | – | – | – | – | –
10 | Cc1cc[nH]c1C(=O)Nc1ccc(N2C(=O)c3ccccc3C2=O)c(Cl)c1 | 95 | 3420 | – | – | – | 3470
11 | Cc1scnc1C(=O)Nc1ccc(N2C(=O)c3ccc(F)cc3C2=O)cc1F | 45 | – | – | – | – | –
12 | Cc1ocnc1C(=O)Nc1ccc(N2C(=O)c3cccc(Cl)c3C2=O)cc1F | 27 | – | – | – | – | –
13 | Cc1ccc2c(c1)C(=O)N(c1ccc(NC(=O)c3ncoc3C)c(F)c1)C2=O | 14 | – | – | – | – | –
14 | Cc1scnc1C(=O)Nc1ccc(N2C(=O)c3ccc(Cl)cc3C2=O)cc1F | 40 | – | – | – | – | –
15 | Cc1ocnc1C(=O)Nc1ccc(N2C(=O)c3ccc(F)cc3C2=O)c(Cl)c1 | 93 | 141 | 642 | 36 | 4.6 | –
16 | Cc1ccc2c(c1)C(=O)N(c1ccc(NC(=O)c3[nH]ncc3C)cc1Cl)C2=O | 106 | 557 | 2750 | 133 | 4.9 | –
17 | Cc1ccc2c(c1)C(=O)N(c1ccc(NC(=O)c3nccn3C)cc1Cl)C2=O | 108 | 254 | 602 | 124 | 2.4 | –
18 | Cc1ccc2c(c1)C(=O)N(c1ccc(NC(=O)c3ncsc3C)c(F)c1)C2=O | 36 | – | – | – | – | –
19 | Cc1scnc1C(=O)Nc1ccc(N2C(=O)c3cccnc3C2=O)c(Cl)c1 | 98 | 191 | > 10000 | – | – | –
20 | Cc1cn[nH]c1C(=O)Nc1ccc(N2C(=O)c3ccc(Cl)cc3C2=O)c(Cl)c1 | 113 | 855 | 3380 | 117 | 3.9 | –
21 | Cc1ccc2c(c1)C(=O)N(c1ccc(NC(=O)c3ncoc3C)cc1Cl)C2=O | 98 | 41 | 198 | 75 | 4.8 | –
22 | Cc1ocnc1C(=O)Nc1ccc(N2C(=O)c3ccc(Cl)cc3C2=O)cc1F | 25 | – | – | – | – | –
23 | Cc1ocnc1C(=O)Nc1ccc(N2C(=O)c3cccnc3C2=O)cc1F | 9 | – | – | – | – | –
24 | Cc1ocnc1C(=O)Nc1ccc(N2C(=O)c3cccc(F)c3C2=O)c(Cl)c1 | 98 | 241 | > 10000 | – | 1.7 | 1700
25 | Cc1ocnc1C(=O)Nc1ccc(N2C(=O)c3ccc(F)cc3C2=O)cc1F | 16 | – | – | – | – | –
26 | Cc1scnc1C(=O)Nc1ccc(N2C(=O)c3ccccc3C2=O)c(Cl)c1 | 96 | 56 | – | – | – | 58.9
27 | Cc1scnc1C(=O)Nc1ccc(N2C(=O)c3cccc(F)c3C2=O)c(Cl)c1 | 111 | 187 | 474 | 52 | 2.5 | –

Row | SMILES | %max [1] [%] | EC50 ([2]; read-out: EC50) [nM] | EC50 [3] [nM] | %max [4] [%] | Ratio EC50 [5] | EC50 ([2]; read-out: pEC50 (converted)) [nM]
28 | Cc1ocnc1C(=O)Nc1ccc(N2C(=O)c3cccc(Cl)c3C2=O)c(Cl)c1 | 112 | 1290 | 983 | 24 | 0.7 | 1320
29 | Cc1[nH]ccc1C(=O)Nc1ccc(N2C(=O)c3ccccc3C2=O)c(Cl)c1 | – | > 10000 | – | – | – | –
30 | Cn1ccnc1C(=O)Nc1ccc(N2C(=O)c3cccc(Cl)c3C2=O)c(Cl)c1 | 30 | > 10000 | > 10000 | 30 | – | –
31 | Cn1ccnc1C(=O)Nc1ccc(N2C(=O)c3ccc(Cl)cc3C2=O)c(Cl)c1 | 103 | 265 | 1570 | 145 | 5.9 | –
32 | Cn1ccnc1C(=O)Nc1ccc(N2C(=O)c3cccnc3C2=O)c(Cl)c1 | 44 | > 10000 | > 10000 | – | – | –
33 | Cn1ccnc1C(=O)Nc1ccc(N2C(=O)c3ccccc3C2=O)c(Cl)c1 | 59 | 374 | – | – | – | 355
34 | Cc1cn[nH]c1C(=O)Nc1ccc(N2C(=O)c3cccnc3C2=O)c(Cl)c1 | 37 | > 10000 | > 10000 | 27 | – | –
35 | Cc1scnc1C(=O)Nc1ccc(N2C(=O)c3ccc(Cl)cc3C2=O)c(Cl)c1 | 91 | 51 | 1980 | 169 | 39.1 | –
36 | Cc1cccc2c1C(=O)N(c1ccc(NC(=O)c3ncoc3C)cc1Cl)C2=O | 91 | 469 | 519 | 39 | 0.9 | 479
37 | Cc1cn[nH]c1C(=O)Nc1ccc(N2C(=O)c3cccc(C)c3C2=O)c(Cl)c1 | 110 | 4940 | > 10000 | – | – | –
38 | Cc1ocnc1C(=O)Nc1ccc(N2C(=O)c3ccccc3C2=O)cc1F | 18 | – | – | – | – | –
39 | Cn1ccnc1C(=O)Nc1ccc(N2C(=O)c3cccc(F)c3C2=O)c(Cl)c1 | 43 | > 10000 | 1090 | 42 | – | –
40 | Cc1cn[nH]c1C(=O)Nc1ccc(N2C(=O)c3cccc(Cl)c3C2=O)c(Cl)c1 | 94 | > 10000 | > 10000 | – | – | –
41 | CN1CCC[C@H]1C(=O)Nc1ccc(N2C(=O)c3ccccc3C2=O)c(Cl)c1 | – | > 10000 | – | – | – | –
42 | Cc1scnc1C(=O)Nc1ccc(N2C(=O)c3ccc(F)cc3C2=O)c(Cl)c1 | 98 | 63 | 306 | 52 | 4.9 | –
43 | Cc1scnc1C(=O)Nc1ccc(N2C(=O)c3cccnc3C2=O)cc1F | 42 | – | – | – | – | –
44 | Cc1ncsc1C(=O)Nc1ccc(N2C(=O)c3ccccc3C2=O)c(Cl)c1 | – | > 10000 | – | – | – | –
45 | Cc1cccc2c1C(=O)N(c1ccc(NC(=O)c3ncoc3C)c(F)c1)C2=O | 20 | – | – | – | – | –
46 | Cc1cccc2c1C(=O)N(c1ccc(NC(=O)c3nccn3C)cc1Cl)C2=O | 30 | > 10000 | 506 | 32 | – | –
47 | Cc1ocnc1C(=O)Nc1ccc(N2C(=O)c3ccccc3C2=O)c(Cl)c1 | 100 | 1470 | – | – | – | –
48 | Cc1cccc2c1C(=O)N(c1ccc(NC(=O)c3ncsc3C)c(F)c1)C2=O | 17 | – | – | – | – | –
49 | Cc1ccsc1C(=O)Nc1ccc(N2C(=O)c3ccccc3C2=O)c(Cl)c1 | 105 | 1890 | – | – | – | –
50 | Cc1scnc1C(=O)Nc1ccc(N2C(=O)c3ccccc3C2=O)cc1F | 45 | – | – | – | – | –
51 | Cc1ncoc1C(=O)Nc1ccc(N2C(=O)c3ccccc3C2=O)c(Cl)c1 | – | > 10000 | – | – | – | –
52 | Cc1cn[nH]c1C(=O)Nc1ccc(N2C(=O)c3ccccc3C2=O)c(Cl)c1 | 107 | 1240 | – | – | – | –
53 | Cc1sccc1C(=O)Nc1ccc(N2C(=O)c3ccccc3C2=O)c(Cl)c1 | 105 | 1510 | – | – | – | –
